{"source": "ChEMBL document CHEMBL3992541", "about": "“Combined treatment with zingerone and its novel derivative synergistically inhibits TGF-β1 induced epithelial-mesenchymal transition, migration and invasion of human hepatocellular carcinoma cells” (2017)", "key": {"[1]": {"test_system": "SNU-182", "assay": "Inhibition of TGFbeta1-induced epithelial-mesenchymal transition in human SNU182 cells assessed as reduction in downregulation of E-cadherin expression at 40 uM preincubated for 2 hrs followed by TGFbeta1 addition measured after 48 hrs by Western blot method", "assay_type": "functional, cell-based", "outline": "(§1)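 SNU182 cells pretreated 2 h with single agents (12.5 or 40 µM) or the mixture (20 and 40 µM), then stimulated with TGF-β1 5 ng/ml for 48 h. E-cadherin and Snail protein detected by Western blot, with GAPDH as loading control.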"}, "[2]": {"test_system": "SNU-182", "assay": "Inhibition of TGFbeta1-induced epithelial-mesenchymal transition in human SNU182 cells assessed as reduction in MMP2 mRNA expression at 40 uM preincubated for 2 hrs followed by TGFbeta1 addition measured after 48 hrs by qRT-PCR method", "assay_type": "functional, cell-based", "outline": "(§2)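 SNU182 cells pretreated 2 h with single agents (12.5 or 40 µM) or the mixture (20 or 40 µM), then TGF-β 5 ng/ml for 48 h. MMP-2 and MMP-9 mRNA measured by RT-PCR with densitometry and by qRT-PCR, fold change by the 2^-ΔΔCt method. Mean±SD of triplicates.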"}, "[3]": {"test_system": "SNU-182", "assay": "(§3) Inhibition of TGFbeta1-induced epithelial-mesenchymal transition in human SNU182 cells assessed as reduction in MMP2 mRNA expression preincubated for 2 hrs followed by TGFbeta1 addition measured after 48 hrs in presence of (E)-1-(9-Ethyl-9H-carbazol-3-yl)-5-(4-hydroxy-3-methoxyphenyl)pent-1-en-3-one by qRT-PCR method", "assay_type": "functional, cell-based", "outline": "as §2"}, "[4]": {"molecular_target": "Transcription factor Jun (Homo sapiens) (UniProt P05412)", "sequence (P05412 whole entry)": "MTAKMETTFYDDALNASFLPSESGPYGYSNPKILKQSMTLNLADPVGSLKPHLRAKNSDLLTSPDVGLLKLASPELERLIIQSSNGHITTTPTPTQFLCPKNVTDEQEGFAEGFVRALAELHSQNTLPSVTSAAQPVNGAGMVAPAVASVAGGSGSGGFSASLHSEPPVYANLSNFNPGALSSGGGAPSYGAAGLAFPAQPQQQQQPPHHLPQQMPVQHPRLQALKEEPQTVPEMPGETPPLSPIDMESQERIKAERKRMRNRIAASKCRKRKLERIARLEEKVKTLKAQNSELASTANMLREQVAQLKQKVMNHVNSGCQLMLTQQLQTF", "assay": "Inhibition of TGFbeta1-induced AP-1 binding activity in human SNU182 cells at 20 to 40 uM measured after 48 hrs in presence of (E)-1-(9-Ethyl-9H-carbazol-3-yl)-5-(4-hydroxy-3-methoxyphenyl)pent-1-en-3-one by luciferase reporter gene assay", "assay_type": "cell-based", "outline": "(§4)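 SNU182 transfected with pGL4.44-AP-1-RE-Luc or empty pGL4.44, pretreated with the mixture (20 and 40 µM), then stimulated with TGF-β1 or DMSO. Luciferase reporter activity read. Mean±SD of triplicates.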"}, "[5]": {"test_system": "SNU-182", "assay": "as §3, with “MMP9” for “MMP2”", "assay_type": "functional, cell-based", "outline": "as §2"}, "[6]": {"test_system": "SNU-182", "assay": "Growth inhibition of human SNU182 cells at <50 uM after 48 hrs by CCK8 assay", "assay_type": "functional, cell-based"}, "[7]": {"test_system": "SNU-182", "assay": "Inhibition of TGFbeta1-induced invasion in human SNU182 cells at 40 uM measured after 48 hrs in presence of (E)-1-(9-Ethyl-9H-carbazol-3-yl)-5-(4-hydroxy-3-methoxyphenyl)pent-1-en-3-one by microscopic method", "assay_type": "functional, cell-based", "outline": "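Matrigel invasion chamber: SNU182 cells in the inner chamber received TGF-β1 with or without the mixture for 48 h. Cells on the lower surface stained, imaged at 200×, and counted. Mean±SD of triplicates.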"}, "[8]": {"species": "Homo sapiens", "assay": "Inhibition of TGFbeta1-induced NF-kB nuclear translocation in human SNU182 cells preincubated for 2 hrs followed by TGFbeta1 addition measured after 12 hrs in presence of (E)-1-(9-Ethyl-9H-carbazol-3-yl)-5-(4-hydroxy-3-methoxyphenyl)pent-1-en-3-one by Western blot method", "assay_type": "cell-based", "outline": "(§5)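 Mixture added to SNU182 cells for 2 h before TGF-β1 for 12 h. Cytosolic and nuclear fractions analysed by Western blot for NF-κB, with COX4 as cytosolic and Lamin B1 as nuclear marker.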"}, "[9]": {"molecular_target": "Transcription factor Jun (Homo sapiens) (UniProt P05412)", "assay": "Inhibition of TGFbeta1-induced AP-1 binding activity in human SNU182 cells at 20 to 40 uM measured after 48 hrs in presence of zingerone by luciferase reporter gene assay", "assay_type": "cell-based", "outline": "as §4"}, "[10]": {"test_system": "SNU-182", "assay": "Growth inhibition of human SNU182 cells assessed as cell survival at 12.5 uM after 48 hrs by CCK8 assay relative to control", "assay_type": "functional", "settings": "SNU-182, 48 h, read-out: Survival", "outline": "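SNU182 human hepatocellular carcinoma cells were exposed to compound at 6.25, 12.5, 25, 50 and 100 µM in serum-free DMEM for 48 h. Viability was read by CCK-8, where WST-8 is reduced by cellular dehydrogenases to a soluble formazan, and expressed as survival relative to vehicle control. Values are mean±SD of triplicates.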"}, "[11]": {"molecular_target": "T1, NF-kappa-B inhibitor alpha (Homo sapiens) (UniProt P25963)", "T1 sequence (whole entry)": "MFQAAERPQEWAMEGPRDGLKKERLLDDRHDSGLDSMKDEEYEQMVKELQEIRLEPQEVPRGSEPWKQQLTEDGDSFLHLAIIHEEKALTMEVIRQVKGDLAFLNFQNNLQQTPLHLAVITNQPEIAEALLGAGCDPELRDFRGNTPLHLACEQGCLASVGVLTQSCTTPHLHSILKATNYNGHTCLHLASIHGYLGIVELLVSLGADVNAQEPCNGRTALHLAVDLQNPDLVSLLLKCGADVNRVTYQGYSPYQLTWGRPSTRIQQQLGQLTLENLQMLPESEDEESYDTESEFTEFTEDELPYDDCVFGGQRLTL", "assay": "Inhibition of TGFbeta1-induced IkB-alpha phosphorylation in human SNU182 cells at 20 to 40 uM preincubated for 2 hrs followed by TGFbeta1 addition measured after 120 mins in presence of zingerone by Western blot method", "assay_type": "cell-based", "outline": "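SNU182 cells pretreated with the mixture (20 and 40 µM) for 2 h, then exposed to TGF-β1 for 120 min. IκB protein assessed by Western blot, with GAPDH loading control.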"}, "[12]": {"test_system": "SNU-182", "assay": "Inhibition of TGFbeta1-induced epithelial-mesenchymal transition in human SNU182 cells assessed as reduction in upregulation of Snail expression at 12.5 uM preincubated for 2 hrs followed by TGFbeta1 addition measured after 48 hrs by Western blot method", "assay_type": "functional, cell-based", "outline": "as §1"}, "[13]": {"test_system": "SNU-182", "assay": "Inhibition of TGFbeta1-induced epithelial-mesenchymal transition in human SNU182 cells assessed as reduction in upregulation of Snail expression preincubated for 2 hrs followed by TGFbeta1 addition measured after 48 hrs in presence of zingerone by Western blot method", "assay_type": "functional, cell-based", "outline": "as §1"}, "[14]": {"test_system": "SNU-182", "assay": "Inhibition of TGFbeta1-induced epithelial-mesenchymal transition in human SNU182 cells assessed as reduction in MMP2 mRNA expression at 12.5 uM preincubated for 2 hrs followed by TGFbeta1 addition measured after 48 hrs by qRT-PCR method", "assay_type": "functional, cell-based", "outline": "as §2"}, "[15]": {"test_system": "SNU-182", "assay": "Inhibition of TGFbeta1-induced epithelial-mesenchymal transition in human SNU182 cells assessed as reduction in downregulation of E-cadherin expression preincubated for 2 hrs followed by TGFbeta1 addition measured after 48 hrs in presence of zingerone by Western blot method", "assay_type": "functional, cell-based", "outline": "as §1"}, "[16]": {"molecular_target": "Mitogen-activated protein kinase; ERK1/ERK2 (Homo sapiens) (UniProt P27361+P28482)", "sequence (P27361 whole entry, looked up)": "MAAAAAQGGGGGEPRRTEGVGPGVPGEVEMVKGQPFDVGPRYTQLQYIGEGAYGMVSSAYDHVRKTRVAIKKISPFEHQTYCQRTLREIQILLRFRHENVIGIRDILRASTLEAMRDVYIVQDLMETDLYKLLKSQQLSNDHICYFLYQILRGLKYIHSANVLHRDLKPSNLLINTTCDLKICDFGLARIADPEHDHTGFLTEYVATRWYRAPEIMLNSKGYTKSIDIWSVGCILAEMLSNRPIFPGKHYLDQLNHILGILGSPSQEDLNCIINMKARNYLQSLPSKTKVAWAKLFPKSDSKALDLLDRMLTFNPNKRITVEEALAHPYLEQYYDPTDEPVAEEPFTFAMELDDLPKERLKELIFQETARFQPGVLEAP", "sequence (P28482 whole entry, looked up)": "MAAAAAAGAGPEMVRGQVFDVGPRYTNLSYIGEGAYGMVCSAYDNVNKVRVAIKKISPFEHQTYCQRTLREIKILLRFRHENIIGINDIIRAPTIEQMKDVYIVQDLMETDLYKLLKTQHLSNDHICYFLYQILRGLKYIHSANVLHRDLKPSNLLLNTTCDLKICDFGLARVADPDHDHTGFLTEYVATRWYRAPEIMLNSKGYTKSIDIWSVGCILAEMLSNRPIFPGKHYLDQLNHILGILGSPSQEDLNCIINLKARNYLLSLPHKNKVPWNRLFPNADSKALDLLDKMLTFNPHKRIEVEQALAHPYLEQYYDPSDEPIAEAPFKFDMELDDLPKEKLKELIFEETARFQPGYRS", "assay": "Inhibition of TGFbeta1-induced p44/42 MAPK phosphorylation in human SNU182 cells measured after 48 hrs in presence of zingerone by Western blot method", "assay_type": "cell-based", "outline": "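SNU182 cells incubated 48 h with TGF-β1 5 ng/ml alone or together with the mixture at 20 and 40 µM, then lysed. Phospho-p42/44 MAPK detected by Western blot, with total p42/44 MAPK as loading control.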"}, "[17]": {"species": "Homo sapiens", "assay": "Inhibition of TGFbeta1-induced NF-kB nuclear translocation in human SNU182 cells preincubated for 2 hrs followed by TGFbeta1 addition measured after 12 hrs in presence of zingerone by Western blot method", "assay_type": "cell-based", "outline": "as §5"}}, "note": "The source made the active and inactive calls. The rule behind the calls is not given here."}
{"molecule": "COc1cc(CCC(C)=O)ccc1O", "values": [{"measurement": "inhibition", "setting": "[1]", "value": "inactive"}, {"measurement": "inhibition", "setting": "[2]", "value": "inactive"}, {"measurement": "inhibition", "setting": "[3]", "value": "Dose-dependent effect"}, {"measurement": "inhibition", "setting": "[4]", "value": "Active"}, {"measurement": "inhibition", "setting": "[5]", "value": "Dose-dependent effect"}, {"measurement": "growth inhibition (GI)", "setting": "[6]", "value": "inactive"}, {"measurement": "inhibition", "setting": "[7]", "value": "Active"}, {"measurement": "inhibition", "setting": "[8]", "value": "Dose-dependent effect"}]}
{"molecule": "CCn1c2ccccc2c2cc(/C=C/C(=O)CCc3ccc(O)c(OC)c3)ccc21", "values": [{"measurement": "inhibition", "setting": "[9]", "value": "Active"}, {"measurement": "viability at 12.5 µM", "setting": "[10]", "value": "> 90", "unit": "%"}, {"measurement": "inhibition", "setting": "[11]", "value": "Active"}, {"measurement": "inhibition", "setting": "[12]", "value": "inactive"}, {"measurement": "inhibition", "setting": "[13]", "value": "Dose-dependent effect"}, {"measurement": "inhibition", "setting": "[14]", "value": "inactive"}, {"measurement": "inhibition", "setting": "[15]", "value": "Dose-dependent effect"}, {"measurement": "inhibition", "setting": "[16]", "value": "Dose-dependent effect"}, {"measurement": "inhibition", "setting": "[17]", "value": "Dose-dependent effect"}]}
